pEC50, pKi: −log10 of the molar value.
Tests used:
Format in all cases: cell-based
[1] = biological target: T1, Transient receptor potential cation channel subfamily V member 1 (Rattus norvegicus, UniProt O35433); assay: Agonist activity at rat TRPV1 expressed in CHO cells assessed as stimulation of Ca2+ uptake
How it was run: (§1)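 Functional 45Ca2+ uptake assay in CHO cells heterologously expressing rat or human TRPV1. Agonism is reported as EC50, and as % of the capsaicin response. Antagonism is reported as Ki(ant) against capsaicin-stimulated 45Ca2+ uptake, and as % antagonism of that response. Ki and EC50 are mean ± SEM of three or more independent experiments.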

[2] = biological target: T2, Transient receptor potential cation channel subfamily V member 1 (Homo sapiens, UniProt Q8NER1); assay: Displacement of [3H]RTX from human TRPV1 expressed in CHO cells
T2 sequence (Q8NER1 whole entry): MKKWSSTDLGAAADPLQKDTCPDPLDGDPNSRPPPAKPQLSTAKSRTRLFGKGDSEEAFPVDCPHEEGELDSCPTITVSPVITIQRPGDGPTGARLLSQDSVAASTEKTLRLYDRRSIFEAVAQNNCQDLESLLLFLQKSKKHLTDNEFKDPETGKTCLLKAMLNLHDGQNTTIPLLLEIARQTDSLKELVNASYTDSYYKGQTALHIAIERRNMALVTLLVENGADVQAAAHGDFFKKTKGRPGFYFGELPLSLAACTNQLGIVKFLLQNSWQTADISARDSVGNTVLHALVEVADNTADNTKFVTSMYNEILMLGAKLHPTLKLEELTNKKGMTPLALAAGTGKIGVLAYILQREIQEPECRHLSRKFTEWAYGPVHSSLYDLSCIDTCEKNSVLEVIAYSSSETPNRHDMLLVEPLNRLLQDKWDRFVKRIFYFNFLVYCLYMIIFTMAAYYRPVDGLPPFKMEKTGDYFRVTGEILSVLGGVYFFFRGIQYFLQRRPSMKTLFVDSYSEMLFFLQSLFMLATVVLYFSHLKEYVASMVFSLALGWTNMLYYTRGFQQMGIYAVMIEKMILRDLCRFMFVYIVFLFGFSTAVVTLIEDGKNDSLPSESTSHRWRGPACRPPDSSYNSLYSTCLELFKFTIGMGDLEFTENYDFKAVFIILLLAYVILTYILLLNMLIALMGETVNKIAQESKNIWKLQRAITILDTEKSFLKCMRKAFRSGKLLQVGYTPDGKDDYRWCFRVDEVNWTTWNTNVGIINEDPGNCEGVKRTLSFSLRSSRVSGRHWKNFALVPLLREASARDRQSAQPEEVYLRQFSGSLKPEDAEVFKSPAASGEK
How it was run: (§2)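 Competitive binding against [3H]RTX on rat or human TRPV1 heterologously expressed in CHO cells. Affinity is reported as Ki, as mean ± SEM of three or more independent experiments.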

[3] = biological target: T1, Transient receptor potential cation channel subfamily V member 1; assay: Displacement of [3H]RTX from rat TRPV1 expressed in CHO cells; how it was run: as §2
[4] = biological target: Transient receptor potential cation channel subfamily V member 1 (Rattus norvegicus) (UniProt O35433); assay: Agonist activity at rat TRPV1 expressed in CHO cells assessed as stimulation of Ca2+ uptake relative to capsaicin; how it was run: as §1
Transient receptor potential cation channel subfamily V member 1 (Rattus norvegicus), sequence (O35433 whole entry): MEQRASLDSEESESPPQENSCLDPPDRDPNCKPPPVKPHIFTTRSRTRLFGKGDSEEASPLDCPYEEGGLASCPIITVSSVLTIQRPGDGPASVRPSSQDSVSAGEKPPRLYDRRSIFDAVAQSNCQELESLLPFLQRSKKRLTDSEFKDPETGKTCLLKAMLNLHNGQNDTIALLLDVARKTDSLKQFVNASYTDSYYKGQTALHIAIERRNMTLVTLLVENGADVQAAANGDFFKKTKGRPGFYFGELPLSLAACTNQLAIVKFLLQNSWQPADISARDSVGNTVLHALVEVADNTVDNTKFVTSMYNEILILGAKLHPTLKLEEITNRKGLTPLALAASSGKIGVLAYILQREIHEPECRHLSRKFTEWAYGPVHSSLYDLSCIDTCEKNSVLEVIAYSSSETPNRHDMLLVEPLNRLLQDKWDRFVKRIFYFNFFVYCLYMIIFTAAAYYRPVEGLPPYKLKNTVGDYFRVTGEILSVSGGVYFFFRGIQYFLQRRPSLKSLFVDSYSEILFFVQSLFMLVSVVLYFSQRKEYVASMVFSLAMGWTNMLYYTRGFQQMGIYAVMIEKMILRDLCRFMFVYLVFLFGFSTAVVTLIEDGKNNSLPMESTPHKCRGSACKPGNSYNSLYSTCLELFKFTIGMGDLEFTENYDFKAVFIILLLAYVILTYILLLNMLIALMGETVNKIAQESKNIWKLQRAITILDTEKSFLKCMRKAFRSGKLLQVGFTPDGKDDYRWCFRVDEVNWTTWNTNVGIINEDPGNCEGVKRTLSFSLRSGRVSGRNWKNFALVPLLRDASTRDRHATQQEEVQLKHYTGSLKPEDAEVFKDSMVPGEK

[5] = biological target: T2, Transient receptor potential cation channel subfamily V member 1; assay: Agonist activity at human TRPV1 expressed in CHO cells assessed as stimulation of Ca2+ uptake; how it was run: as §1
[6] = biological target: T2, Transient receptor potential cation channel subfamily V member 1; assay: Antagonist activity at human TRPV1 expressed in CHO cells assessed as inhibition of capsaicin-stimulated Ca2+ uptake; how it was run: as §1
[7] = biological target: T1, Transient receptor potential cation channel subfamily V member 1; assay: Antagonist activity at rat TRPV1 expressed in CHO cells assessed as inhibition of capsaicin-stimulated Ca2+ uptake; how it was run: as §1
[8] = biological target: Transient receptor potential cation channel subfamily V member 1 (Rattus norvegicus) (UniProt O35433); assay: Ratio of I-RTX Ki to compound Ki for rat TRPV1 expressed in CHO cells
[9] = biological target: Transient receptor potential cation channel subfamily V member 1 (Rattus norvegicus) (UniProt O35433); assay: Partial antagonist activity at rat TRPV1 expressed in CHO cells assessed as inhibition of capsaicin-stimulated Ca2+ uptake measured as residual agonism; details: concentration not given here; how it was run: as §1

T1 sequence (O35433 whole entry): as above

| Structure (SMILES) | pEC50 [1] | pKi [2] | pKi [3] | Activity [4] [%] | pEC50 [5] | pKi [6] | pKi [7] | Ratio Ki [8] | inhibition [9] [%] |
| --- | --- | --- | --- | --- | --- | --- | --- | --- | --- |
| C=C(C)[C@]12C[C@@H](C)[C@@]34O[C@](Cc5ccccc5)(O[C@@H]1[C@@H]3C=C(COC(=O)Oc1cc(F)c(N)c(OC)c1)C[C@]1(O)C(=O)C(C)=C[C@@H]41)O2 | 8.50 | 6.08 | 8.66 | 83 | 7.75 |  |  |  |  |
| C=C(C)[C@]12C[C@@H](C)[C@@]34O[C@](Cc5ccccc5)(O[C@@H]1[C@@H]3C=C(COC(=O)Oc1cc(Br)c(O)c(OC)c1)C[C@]1(O)C(=O)C(C)=C[C@@H]41)O2 |  | 7.48 | 8.79 |  |  | 6.29 | 8.28 | 2 | 13 |
| C=C(C)[C@]12C[C@@H](C)[C@@]34O[C@](Cc5ccccc5)(O[C@@H]1[C@@H]3C=C(COC(=O)Oc1cc(I)c(N)c(OC)c1)C[C@]1(O)C(=O)C(C)=C[C@@H]41)O2 |  | 6.00 | 8.52 |  |  | 5.74 | 8.57 |  |  |
| C=C(C)[C@]12C[C@@H](C)[C@@]34O[C@](Cc5ccccc5)(O[C@@H]1[C@@H]3C=C(COC(=O)Oc1cc(Br)c(N)c(OC)c1)C[C@]1(O)C(=O)C(C)=C[C@@H]41)O2 |  | 6.67 | 8.74 |  |  | 6.18 | 8.61 | 5 |  |
| C=C(C)[C@]12C[C@@H](C)[C@@]34O[C@](Cc5ccccc5)(O[C@@H]1[C@@H]3C=C(COC(=O)Oc1ccc(N)c(OC)c1)C[C@]1(O)C(=O)C(C)=C[C@@H]41)O2 | 8.74 | 6.85 | 9.24 |  | 8.20 |  |  |  |  |
| C=C(C)[C@]12C[C@@H](C)[C@@]34O[C@](Cc5ccccc5)(O[C@@H]1[C@@H]3C=C(COC(=O)Oc1cc(F)c(O)c(OC)c1)C[C@]1(O)C(=O)C(C)=C[C@@H]41)O2 | 8.30 | 6.86 | 8.93 |  | 7.79 |  |  |  |  |
| C=C(C)[C@]12C[C@@H](C)[C@@]34O[C@](Cc5ccccc5)(O[C@@H]1[C@@H]3C=C(COC(=O)Oc1ccc(NS(C)(=O)=O)c(OC)c1)C[C@]1(O)C(=O)C(C)=C[C@@H]41)O2 | 8.34 | 7.09 | 8.89 | 89 | 7.78 |  |  |  |  |
| C=C(C)[C@]12C[C@@H](C)[C@@]34O[C@](Cc5ccccc5)(O[C@@H]1[C@@H]3C=C(COC(=O)Cc1ccc(O)c(OC)c1)C[C@]1(O)C(=O)C(C)=C[C@@H]41)O2 [RESINIFERATOXIN] |  | 8.91 |  |  | 9.04 |  |  |  |  |
| C=C(C)[C@]12C[C@@H](C)[C@@]34O[C@](Cc5ccccc5)(O[C@@H]1[C@@H]3C=C(COC(=O)Oc1cc(I)c(O)c(OC)c1)C[C@]1(O)C(=O)C(C)=C[C@@H]41)O2 |  | 7.31 | 8.78 |  |  | 6.72 | 8.65 | 5 |  |
| C=C(C)[C@]12C[C@@H](C)[C@@]34O[C@](Cc5ccccc5)(O[C@@H]1[C@@H]3C=C(COC(=O)Oc1cc(Cl)c(O)c(OC)c1)C[C@]1(O)C(=O)C(C)=C[C@@H]41)O2 |  | 7.30 | 8.79 | 13 | 6.74 | 6.35 | 7.67 |  |  |
| C=C(C)[C@]12C[C@@H](C)[C@@]34O[C@](Cc5ccccc5)(O[C@@H]1[C@@H]3C=C(COC(=O)Oc1cc(Cl)c(N)c(OC)c1)C[C@]1(O)C(=O)C(C)=C[C@@H]41)O2 |  | 6.48 | 8.60 |  |  | 5.85 | 8.39 | 5 |  |
| C=C(C)[C@]12C[C@@H](C)[C@@]34O[C@](Cc5ccccc5)(O[C@@H]1[C@@H]3C=C(COC(=O)Cc1cc(I)c(O)c(OC)c1)C[C@]1(O)C(=O)C(C)=C[C@@H]41)O2 [IODORESINIFERATOXIN] |  | 7.93 |  |  |  | 8.23 |  |  |  |

From ChEMBL document CHEMBL2424631, “The carbonate analogues of 5'-halogenated resiniferatoxin as TRPV1 ligands” (Eur J Med Chem, 2013)
